# Assay results collected from several papers.
# Compare with care: the assays were run in different laboratories.
# TEC: Tyrosine-protein kinase Tec (TEC, Homo sapiens, UniProt P42680)
# TEC phosphorylated: Tyrosine-protein kinase Tec, phosphorylated (TEC, Homo sapiens, UniProt P42680)
Structure (SMILES),target,assay,conditions,endpoint,value
CN(C)C(=O)Cn1cc(-c2nc(C3(c4ccc(-c5cnc(N)nc5)cc4)CC3)no2)cn1,TEC,"binding, competition with immobilised ligand",1 µM,remaining binding,93%
C[S+]([O-])c1ccc(-c2nc(-c3ccncc3)c(-c3ccc(F)cc3)[nH]2)cc1 (centres unmarked),TEC,cell-free assay,0.5 µM,remaining signal,113%
CN([C@@H]1CCc2c(CC(=O)O)c3ccccc3n2C1)S(=O)(=O)c1ccc(F)cc1,TEC,"cell-free assay, competition with immobilised ligand",1 µM,remaining binding,100%
CC(C)(C)c1nc(-c2cccc(NS(=O)(=O)c3c(F)cccc3F)c2F)c(-c2ccnc(N)n2)s1,TEC,"enzyme activity, inhibitor, radiometric",1 µM,remaining activity,87%
CC(=O)N1CCC(c2ccc(C(=O)NC3=NCCN3)cc2C(F)(F)F)CC1,TEC,"binding, competition with immobilised ligand",1 µM,remaining binding,100%
Cc1ccc(C(=O)Nc2ccc(CN3CCN(C)CC3)c(C(F)(F)F)c2)cc1C#Cc1cnc2cccnn12,TEC,enzyme activity,23.5 nM,remaining activity,84%
CCN(CC)c1ccc(C2=NNC(=O)CC2C)cc1[N+](=O)[O-] (centres unmarked),TEC phosphorylated,"enzyme activity, inhibitor",10 µM,remaining activity,64%
CNC(=O)c1cc(Oc2ccc(NC(=O)Nc3ccc(Cl)c(C(F)(F)F)c3)cc2)ccn1,TEC,cell-free assay,0.5 µM,remaining signal,101%
CC(C)(O)[C@H]1CC[C@H](Nc2ccc3ncc(-c4cccc(C(F)(F)F)c4)n3n2)CC1,TEC,"enzyme activity, inhibitor",1 µM,remaining activity,104%
CCOc1cc(-c2nncn2C)ccc1Nc1ncc2cc(C)nc(NCC(C)(C)C)c2n1,TEC,"cell-free assay, TR-FRET",1 µM,inhibition,≤ 15%
CC(C)[C@H](NC(=O)c1cc(-c2cnn3cc(-c4ccc(OCCN5CCCCC5)cc4)cnc23)cs1)C(F)(F)F,TEC,"enzyme activity, inhibitor, radiometric",15 nM,inhibition,0%
O=C(O)c1cc(-c2ccc(C3CCNCC3)cc2)c2ccc(-c3ccc(C(F)(F)F)cc3)cc2c1,TEC,"cell-free assay, competition with immobilised ligand",1 µM,remaining binding,100%
CCCS(=O)(=O)Nc1ccc(F)c(C(=O)c2c[nH]c3ncc(-c4ccc(Cl)cc4)cc23)c1F,TEC,"enzyme activity, inhibitor",1 µM,inhibition,< 10%
NS(=O)(=O)c1cc(NC(=O)C2(c3ccccc3Cl)CC2)ccc1Oc1cccc(Cl)c1,TEC,"binding, competition with immobilised ligand",1 µM,remaining binding,81%
CN1CC(Oc2cnc(C#N)cc2-c2ccn3nc(NC(=O)C4CC4)cc3c2)C1,TEC phosphorylated,"enzyme activity, inhibitor",1 µM,inhibition,25%
Nc1c(C(=O)NCc2ccc(C(=O)NCCCC3CCCCC3)cc2)cnn1-c1ccccc1,TEC,"cell-free assay, competition with immobilised ligand",0.1 µM,remaining binding,100%
O=C(Nc1cnn(-c2csc(C(=O)NC3COC3)c2)c1)Nc1c(F)cccc1Cl,TEC,"enzyme activity, inhibitor",5 µM,remaining activity,97.7%
Oc1cccc(-c2nc(N3CCOCC3)c3oc4ncccc4c3n2)c1,TEC,cell-free assay,0.5 µM,remaining signal,113%
Cc1ccc(NC(=O)c2ccc(C)c(C(F)(F)F)c2)cc1C#Cc1nn(C2CCC(O)CC2)c2ncnc(N)c12 (centres unmarked),TEC phosphorylated,"enzyme activity, inhibitor",10 µM,remaining activity,24%
Cc1cc(NC(=O)c2cccc3cc(-c4cccc5[nH]nc(N)c45)ccc23)ccc1F,TEC phosphorylated,"enzyme activity, inhibitor",0.1 µM,activity vs control,90%
